Source: paper PMC4503343 (Molecular pharmacology, 2013)
Where two headings read alike, the source gives them in different places.

What was measured:
[1] = biological target: human P-gp wild-type (Homo sapiens, UniProt P08183); assay type: cell-based
[2] = biological target: human P-gp Y950F (Homo sapiens, UniProt P08183, Y950F); test: Inhibition of rh123 efflux, Y950F mutant; assay type: cell-based
[3] = biological target: human P-gp Y953F (Homo sapiens, UniProt P08183, Y953F); test: Inhibition of rh123 efflux, Y953F mutant; assay type: cell-based
[4] = biological target: human P-gp Y950F/Y953F (Homo sapiens, UniProt P08183, Y950F/Y953F); test: Inhibition of rh123 efflux, Y950F/Y953F double mutant; assay type: cell-based
[5] = biological target: T1, human P-gp Q132R (Homo sapiens, UniProt P08183, Q132R); test: Inhibition of rh123 efflux, Q132R mutant; assay type: cell-based; conditions: for fold difference in IC50 values for wild-type protein and the Q132R mutant: Q132R mutant vs wild-type
[6] = biological target: human P-gp Q132R/Y953F (Homo sapiens, UniProt P08183, Q132R/Y953F); test: Inhibition of rh123 efflux, Q132R/Y953F mutant; assay type: cell-based; conditions: for fold higher IC50 value than the Q132R mutation: Q132R/Y953F mutant vs Q132R
[7] = system: human P-gp Q132R/Y950F/Y953F; test: Inhibition of rh123 efflux, Q132R/Y950F/Y953F triple mutant; assay type: cell-based; conditions: in the Q132R background
[8] = pKa and protonated fraction of propafenone analogs; assay type: physicochemical; conditions: at intracellular pH, estimated from pKa
[9] = ref Ecker et al., 1999; cited from earlier work
[10] = biological target: T1, human P-gp Q132R; test: Continuous monitoring of rh123 zero trans efflux, Q132R mutant; assay type: cell-based; conditions: mean ± S.D.
Method in brief: (§1)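 HEK293 cells, with endogenous P-gp knocked down by lentiviral shRNA and puromycin selection, were transiently transfected with hexa-His human P-gp mutants. Cells were loaded with 0.53 μM rh123 (final) in DMEM pH 7.8 for 30 min at 37°C, chilled and washed, then effluxed into 37°C DMEM pH 7.4. Flow cytometry ran 5 min at 37°C (488/534 nm). Exponential-fit k was normalized to MRK16 surface staining. n≥3.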

[11] = biological target: human P-gp Q773R (Homo sapiens, UniProt P08183, Q773R); test: Continuous monitoring of rh123 zero trans efflux, Q773R mutant; assay type: cell-based; conditions: mean ± S.D.
Method in brief: as §1

[12] = biological target: human P-gp Q773R/Y950F/Y953F (Homo sapiens, UniProt P08183, Q773R/Y950F/Y953F); test: Continuous monitoring of rh123 zero trans efflux, Q773R/Y950F/Y953F mutant; assay type: cell-based; conditions: expressed at the surface
Method in brief: as §1

[13] = biological target: human P-gp Q132R/Y950F (Homo sapiens, UniProt P08183, Q132R/Y950F); test: Inhibition of rh123 efflux, Q132R/Y950F mutant; assay type: cell-based

human P-gp Y950F, sequence (P08183 whole entry Y950F): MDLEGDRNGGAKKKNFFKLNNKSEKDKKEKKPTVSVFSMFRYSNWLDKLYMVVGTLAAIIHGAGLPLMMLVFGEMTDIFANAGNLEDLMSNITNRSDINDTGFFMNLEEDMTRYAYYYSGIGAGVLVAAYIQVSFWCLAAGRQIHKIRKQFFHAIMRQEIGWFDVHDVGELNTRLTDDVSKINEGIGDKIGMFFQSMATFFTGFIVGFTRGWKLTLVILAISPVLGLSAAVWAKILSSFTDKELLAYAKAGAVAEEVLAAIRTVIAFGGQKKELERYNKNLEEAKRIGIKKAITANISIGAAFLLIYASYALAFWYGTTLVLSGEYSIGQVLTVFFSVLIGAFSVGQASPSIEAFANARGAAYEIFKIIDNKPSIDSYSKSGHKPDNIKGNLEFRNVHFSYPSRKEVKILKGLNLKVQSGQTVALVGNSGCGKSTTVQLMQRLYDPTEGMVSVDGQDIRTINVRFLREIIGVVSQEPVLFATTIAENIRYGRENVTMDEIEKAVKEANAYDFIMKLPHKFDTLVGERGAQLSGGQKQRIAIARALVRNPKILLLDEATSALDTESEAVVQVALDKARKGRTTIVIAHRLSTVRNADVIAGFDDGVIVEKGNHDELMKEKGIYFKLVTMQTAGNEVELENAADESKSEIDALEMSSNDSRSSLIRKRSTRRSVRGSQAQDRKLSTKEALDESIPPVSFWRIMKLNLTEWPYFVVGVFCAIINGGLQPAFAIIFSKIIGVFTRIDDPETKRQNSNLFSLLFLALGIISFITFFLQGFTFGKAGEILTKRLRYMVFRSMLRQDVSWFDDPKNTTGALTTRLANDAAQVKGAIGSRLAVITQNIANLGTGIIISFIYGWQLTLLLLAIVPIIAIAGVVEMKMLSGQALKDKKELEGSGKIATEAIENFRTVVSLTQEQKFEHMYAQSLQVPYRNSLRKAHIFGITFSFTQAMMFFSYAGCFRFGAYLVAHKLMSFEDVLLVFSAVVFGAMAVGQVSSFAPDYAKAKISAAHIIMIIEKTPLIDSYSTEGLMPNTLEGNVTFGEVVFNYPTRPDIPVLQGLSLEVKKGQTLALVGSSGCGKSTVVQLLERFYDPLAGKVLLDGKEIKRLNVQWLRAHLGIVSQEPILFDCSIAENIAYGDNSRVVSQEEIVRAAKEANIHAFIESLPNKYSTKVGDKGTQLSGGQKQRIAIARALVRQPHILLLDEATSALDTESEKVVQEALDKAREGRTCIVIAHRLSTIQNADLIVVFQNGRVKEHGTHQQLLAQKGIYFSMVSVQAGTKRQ
human P-gp wild-type, sequence (P08183 whole entry): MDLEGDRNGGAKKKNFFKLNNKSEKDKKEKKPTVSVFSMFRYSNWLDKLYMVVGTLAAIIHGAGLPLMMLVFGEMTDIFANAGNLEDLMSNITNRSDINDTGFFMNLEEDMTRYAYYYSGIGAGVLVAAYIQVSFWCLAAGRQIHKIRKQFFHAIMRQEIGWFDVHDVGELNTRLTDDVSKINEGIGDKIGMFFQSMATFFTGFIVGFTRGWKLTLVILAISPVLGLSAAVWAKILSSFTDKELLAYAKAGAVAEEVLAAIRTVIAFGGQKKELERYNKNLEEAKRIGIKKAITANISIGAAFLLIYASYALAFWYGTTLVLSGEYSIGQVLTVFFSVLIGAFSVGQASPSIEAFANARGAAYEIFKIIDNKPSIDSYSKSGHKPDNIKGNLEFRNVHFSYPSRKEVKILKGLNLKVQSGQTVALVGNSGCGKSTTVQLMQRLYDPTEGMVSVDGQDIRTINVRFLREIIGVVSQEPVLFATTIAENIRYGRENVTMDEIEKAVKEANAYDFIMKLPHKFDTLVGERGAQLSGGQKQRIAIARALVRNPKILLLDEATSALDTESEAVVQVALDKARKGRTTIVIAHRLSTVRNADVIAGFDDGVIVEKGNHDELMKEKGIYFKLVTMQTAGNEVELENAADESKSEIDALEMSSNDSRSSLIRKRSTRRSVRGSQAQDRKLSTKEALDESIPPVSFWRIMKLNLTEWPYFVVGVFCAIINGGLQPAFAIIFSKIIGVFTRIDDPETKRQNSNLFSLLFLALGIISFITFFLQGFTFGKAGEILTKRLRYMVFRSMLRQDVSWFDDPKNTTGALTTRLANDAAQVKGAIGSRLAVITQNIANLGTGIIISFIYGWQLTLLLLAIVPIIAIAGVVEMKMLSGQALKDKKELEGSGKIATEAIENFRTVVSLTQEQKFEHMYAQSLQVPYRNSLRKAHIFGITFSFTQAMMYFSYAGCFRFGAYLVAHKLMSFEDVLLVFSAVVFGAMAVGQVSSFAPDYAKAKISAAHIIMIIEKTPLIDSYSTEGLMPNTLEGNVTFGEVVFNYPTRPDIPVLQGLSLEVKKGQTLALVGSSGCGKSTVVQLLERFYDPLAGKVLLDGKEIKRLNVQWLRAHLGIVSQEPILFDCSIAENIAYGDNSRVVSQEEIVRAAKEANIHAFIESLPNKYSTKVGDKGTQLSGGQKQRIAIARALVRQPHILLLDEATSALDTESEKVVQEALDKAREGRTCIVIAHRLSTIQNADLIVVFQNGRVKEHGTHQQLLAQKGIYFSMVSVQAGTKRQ
human P-gp Y950F/Y953F, sequence (P08183 whole entry Y950F/Y953F): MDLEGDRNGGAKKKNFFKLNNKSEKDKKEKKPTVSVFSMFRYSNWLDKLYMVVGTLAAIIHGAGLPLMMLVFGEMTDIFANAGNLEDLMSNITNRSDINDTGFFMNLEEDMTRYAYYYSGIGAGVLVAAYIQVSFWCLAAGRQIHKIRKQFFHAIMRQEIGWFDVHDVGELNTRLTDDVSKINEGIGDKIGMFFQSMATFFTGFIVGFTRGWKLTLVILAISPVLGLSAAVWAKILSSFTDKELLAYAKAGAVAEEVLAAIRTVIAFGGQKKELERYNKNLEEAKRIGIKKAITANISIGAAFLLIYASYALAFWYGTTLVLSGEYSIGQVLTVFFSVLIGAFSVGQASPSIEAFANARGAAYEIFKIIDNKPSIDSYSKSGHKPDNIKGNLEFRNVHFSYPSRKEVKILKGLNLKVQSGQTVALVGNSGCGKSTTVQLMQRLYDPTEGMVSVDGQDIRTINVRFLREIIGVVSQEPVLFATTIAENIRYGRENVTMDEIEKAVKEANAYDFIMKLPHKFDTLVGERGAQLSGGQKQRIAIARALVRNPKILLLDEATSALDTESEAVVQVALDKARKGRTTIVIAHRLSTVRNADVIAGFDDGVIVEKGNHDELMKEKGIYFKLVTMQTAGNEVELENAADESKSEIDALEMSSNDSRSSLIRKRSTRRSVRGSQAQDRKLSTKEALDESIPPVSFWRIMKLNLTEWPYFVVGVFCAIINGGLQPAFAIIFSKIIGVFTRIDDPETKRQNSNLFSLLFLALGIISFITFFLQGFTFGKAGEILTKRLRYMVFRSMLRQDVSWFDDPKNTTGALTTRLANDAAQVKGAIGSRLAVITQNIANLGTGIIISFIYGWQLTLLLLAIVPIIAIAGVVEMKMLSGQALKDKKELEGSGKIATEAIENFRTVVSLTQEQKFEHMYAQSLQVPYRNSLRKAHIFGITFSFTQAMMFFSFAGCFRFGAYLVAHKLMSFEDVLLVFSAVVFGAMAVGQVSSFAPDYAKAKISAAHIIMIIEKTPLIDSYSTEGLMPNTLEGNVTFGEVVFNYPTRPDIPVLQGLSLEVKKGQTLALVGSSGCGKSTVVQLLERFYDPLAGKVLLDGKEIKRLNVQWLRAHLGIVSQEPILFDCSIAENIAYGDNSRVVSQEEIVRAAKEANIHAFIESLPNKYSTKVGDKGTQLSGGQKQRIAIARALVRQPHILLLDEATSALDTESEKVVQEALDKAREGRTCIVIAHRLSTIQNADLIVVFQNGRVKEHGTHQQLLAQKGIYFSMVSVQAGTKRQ
human P-gp Y953F, sequence (P08183 whole entry Y953F): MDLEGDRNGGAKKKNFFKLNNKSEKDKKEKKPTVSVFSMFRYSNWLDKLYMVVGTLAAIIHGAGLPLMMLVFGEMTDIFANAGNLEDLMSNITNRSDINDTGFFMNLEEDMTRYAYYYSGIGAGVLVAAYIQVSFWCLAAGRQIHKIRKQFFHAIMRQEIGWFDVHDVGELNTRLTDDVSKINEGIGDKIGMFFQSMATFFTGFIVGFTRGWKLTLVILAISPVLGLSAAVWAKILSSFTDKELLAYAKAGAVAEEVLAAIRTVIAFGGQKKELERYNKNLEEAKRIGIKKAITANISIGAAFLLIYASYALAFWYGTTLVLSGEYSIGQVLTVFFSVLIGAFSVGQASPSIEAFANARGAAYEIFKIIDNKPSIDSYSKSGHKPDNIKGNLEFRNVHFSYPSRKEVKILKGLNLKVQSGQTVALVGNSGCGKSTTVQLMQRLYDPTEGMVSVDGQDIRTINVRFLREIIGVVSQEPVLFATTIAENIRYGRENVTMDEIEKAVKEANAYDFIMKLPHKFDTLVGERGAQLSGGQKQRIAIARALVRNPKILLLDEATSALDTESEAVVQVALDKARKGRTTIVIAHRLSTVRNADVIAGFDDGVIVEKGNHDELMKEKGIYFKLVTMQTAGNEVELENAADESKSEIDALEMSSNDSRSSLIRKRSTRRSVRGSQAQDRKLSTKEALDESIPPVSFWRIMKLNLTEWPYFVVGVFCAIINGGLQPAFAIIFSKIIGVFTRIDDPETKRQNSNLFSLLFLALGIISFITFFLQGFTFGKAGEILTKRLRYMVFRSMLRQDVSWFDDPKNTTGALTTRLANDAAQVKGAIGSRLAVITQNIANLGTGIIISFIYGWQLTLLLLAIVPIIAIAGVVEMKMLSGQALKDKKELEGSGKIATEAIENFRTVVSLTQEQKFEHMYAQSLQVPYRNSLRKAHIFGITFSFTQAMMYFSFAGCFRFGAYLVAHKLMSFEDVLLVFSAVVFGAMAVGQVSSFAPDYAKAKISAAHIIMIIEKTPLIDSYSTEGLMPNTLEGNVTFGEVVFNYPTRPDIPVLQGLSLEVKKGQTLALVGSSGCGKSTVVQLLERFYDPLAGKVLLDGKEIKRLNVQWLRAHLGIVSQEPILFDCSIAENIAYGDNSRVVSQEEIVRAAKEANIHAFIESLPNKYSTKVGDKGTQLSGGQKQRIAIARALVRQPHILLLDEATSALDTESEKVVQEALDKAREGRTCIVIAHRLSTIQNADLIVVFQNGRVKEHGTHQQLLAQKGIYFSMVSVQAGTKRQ

IC50 [1] [nM] | IC50 [2] [nM] | IC50 [3] [nM] | IC50 [4] [nM] | IC50 [5] [nM] | fold difference in IC50 values for wild-type protein and the Q132R mutant [5] | fold higher IC50 value than the Q132R mutation [6] [fold] | fold change in IC50 [7] [fold] | percentage of protonated (charged) species [8] | Compound | pKa [9] | further results
85 ± 22 | 238 ± 84 | 287 ± 109 | 630 ± 87 | 521 ± 183 | at least 3 fold | 2.1 | 2.7 | 60–70% | O=C(CCc1ccccc1)c1ccccc1OCC(O)CN1CCN(c2ccc(F)cc2)CC1 (stereo not drawn) [GPV031, 1-(2-(3-(4-(4-fluorophenyl)piperazin-1-yl)-2-hydroxypropoxy)phenyl)-3-phenylpropan-1-one] | 7.3 | 
 |  |  |  |  |  |  |  |  | COC(=O)c1ccccc1-c1c2ccc(=N)cc-2oc2cc(N)ccc12 [rh123, rhodamine123] |  | rh123 efflux (fractional transport rate) [10]: 75% ± 11%; rh123 efflux (fractional transport rate) [11]: 37% ± 8%; rh123 efflux [12]: no rh123 efflux was detectable
2240 ± 391 | 2980 ± 79 | 15900 | 17800 | 1070 ± 282 |  | 3.0 | 4.9 |  | CCCN(CC(O)COc1ccccc1C(=O)CCc1ccccc1)C(=O)c1ccccc1 (stereo not drawn) [GPV366, N-(2-hydroxy-3-(2-(3-phenylpropanoyl)phenoxy)propyl)-N-propylbenzamide] |  | fold change in IC50 relative to wild-type ([3]; Y953F mutant vs wild-type): 7.1 fold; fold change in IC50 relative to wild-type ([4]; Y950F/Y953F mutant vs wild-type): 8 fold; IC50 [13]: 966 ± 259 nM; IC50 [6]: 3260 ± 965 nM
 |  |  |  |  | at least 3 fold | 1.5 | 2.3 | > 90% | O=C(CCc1ccccc1)c1ccccc1OCC(O)CN1CCCCC1 (stereo not drawn) [GPV005] | 8.4 | IC50 ([1]; read-out: IC50 for inhibition of rh123 efflux, wild-type P-gp, HEK293 cells, 37°C, mean ± S.D.): 518 ± 141 nM; IC50 ([2]; read-out: IC50 for inhibition of rh123 efflux, Y950F mutant, HEK293 cells, mean ± S.D.): 1350 ± 229 nM; IC50 ([3]; read-out: IC50 for inhibition of rh123 efflux, Y953F mutant, HEK293 cells, mean ± S.D.): 1210 ± 362 nM; IC50 ([5]; read-out: IC50 for inhibition of rh123 efflux, Q132R mutant, HEK293 cells, mean ± S.D.): 1410 ± 215 nM
